The source of these data is ChEMBL document CHEMBL1156768, “The structure-activity relationship of the antimalarial ozonide arterolane (OZ277)” (J Med Chem, 2010).

In brackets after ≈: the same amount, converted by molar mass.

For one test, the system named is Plasmodium falciparum. As to the kind of experiment: Antimalarial activity against chloroquine-sensitive Plasmodium falciparum NF54 infected in human A+ erythrocytes assessed as [3H]hypoxanthine incorporation by semi-automated micro dilution assay. Format: functional, organism-based.
Conditions: not given
In the case of `CC(C)(N)CNC(=O)[C@H]1CC[C@@]2(CC1)OO[C@@]1(O2)C2CC3CC(C2)CC1C3.Cc1ccc(S(=O)(=O)O)cc1`, the IC50 amounted to 0.74 ng/mL.
For the compound `NC(=O)CNC(=O)C[C@H]1CC[C@]2(CC1)OO[C@]1(O2)C2CC3CC(C2)CC1C3`, the half-maximal inhibitory concentration (IC50) stood at 3.6 ng/mL (≈ 9.51 nM).
Regarding `NC(=O)C1CCN(C(=O)C[C@H]2CC[C@]3(CC2)OO[C@]2(O3)C3CC4CC(C3)CC2C4)CC1`, the IC50 was 1.7 ng/mL (≈ 3.93 nM).
As to `O=CN1CCN(C(=O)C[C@H]2CC[C@]3(CC2)OO[C@]2(O3)C3CC4CC(C3)CC2C4)CC1`, the 50% inhibitory concentration (IC50) is 0.63 ng/mL (≈ 1.51 nM).
For `O=C(O)C1CCN(C(=O)C[C@H]2CC[C@]3(CC2)OO[C@]2(O3)C3CC4CC(C3)CC2C4)CC1`, the IC50 turned out to be 27 ng/mL (≈ 62.3 nM).
Still for that read-out and setting: with `O=C(C[C@H]1CC[C@]2(CC1)OO[C@]1(O2)C2CC3CC(C2)CC1C3)NO` the figure was 2 ng/mL (≈ 5.93 nM); with `O=C1CN(C(=O)C[C@H]2CC[C@]3(CC2)OO[C@]2(O3)C3CC4CC(C3)CC2C4)CCN1`, 0.89 ng/mL (≈ 2.2 nM).
As to `CC(C)(N)CNC(=O)[C@H]1CC[C@]2(CC1)OO[C@]1(O2)C2CC3CC(C2)CC1C3.Cc1ccc(S(=O)(=O)O)cc1`, the 50% inhibitory concentration (IC50) is 0.25 ng/mL.
For `O=C(C[C@H]1CC[C@]2(CC1)OO[C@]1(O2)C2CC3CC(C2)CC1C3)N1CCCCC1`, the 50% inhibitory concentration (IC50) is 1.6 ng/mL (≈ 4.11 nM).
The same measure, in the same setting: with `O=C(C[C@H]1CC[C@]2(CC1)OO[C@]1(O2)C2CC3CC(C2)CC1C3)N1CCOCC1` the figure was 3 ng/mL (≈ 7.66 nM).
With `NC(=O)C[C@H]1CC[C@]2(CC1)OO[C@]1(O2)C2CC3CC(C2)CC1C3`, the half-maximal inhibitory concentration (IC50) came out at 1.1 ng/mL (≈ 3.42 nM).
`Cc1ccc(S(=O)(=O)O)cc1.NCCCNC(=O)C[C@H]1CC[C@]2(CC1)OO[C@]1(O2)C2CC3CC(C2)CC1C3`: the IC50 is 2.3 ng/mL.

Another test relates to Plasmodium falciparum. Description: Antimalarial activity against chloroquine-resistant Plasmodium falciparum K1 infected in human A+ erythrocytes assessed as [3H]hypoxanthine incorporation by semiautomated micro dilution assay. Format: functional, organism-based.
Conditions: not given
For the compound `CC(C)(N)CNC(=O)[C@H]1CC[C@@]2(CC1)OO[C@@]1(O2)C2CC3CC(C2)CC1C3.Cc1ccc(S(=O)(=O)O)cc1`, the 50% inhibitory concentration (IC50) worked out at 1.4 ng/mL.
On the same count and under the same terms, with `NC(=O)CNC(=O)C[C@H]1CC[C@]2(CC1)OO[C@]1(O2)C2CC3CC(C2)CC1C3` the figure was 3.9 ng/mL (≈ 10.3 nM).
On to `O=CN1CCN(C(=O)C[C@H]2CC[C@]3(CC2)OO[C@]2(O3)C3CC4CC(C3)CC2C4)CC1`, for which the IC50 is 0.39 ng/mL (≈ 0.932 nM).
Same read-out and setting: in the case of `O=C(O)C1CCN(C(=O)C[C@H]2CC[C@]3(CC2)OO[C@]2(O3)C3CC4CC(C3)CC2C4)CC1` it was 19 ng/mL (≈ 43.8 nM).
Still for that read-out and setting: with `O=C(C[C@H]1CC[C@]2(CC1)OO[C@]1(O2)C2CC3CC(C2)CC1C3)NO` the figure was 1.4 ng/mL (≈ 4.15 nM); with `O=C1CN(C(=O)C[C@H]2CC[C@]3(CC2)OO[C@]2(O3)C3CC4CC(C3)CC2C4)CCN1`, 0.6 ng/mL (≈ 1.48 nM); with `CC(C)(N)CNC(=O)[C@H]1CC[C@]2(CC1)OO[C@]1(O2)C2CC3CC(C2)CC1C3.Cc1ccc(S(=O)(=O)O)cc1`, 0.66 ng/mL.
Still for that read-out and setting: in the case of `O=C(C[C@H]1CC[C@]2(CC1)OO[C@]1(O2)C2CC3CC(C2)CC1C3)N1CCCCC1` it was 1.6 ng/mL (≈ 4.11 nM).
Turning to `O=C(C[C@H]1CC[C@]2(CC1)OO[C@]1(O2)C2CC3CC(C2)CC1C3)N1CCOCC1`, the 50% inhibitory concentration (IC50) turned out to be 1.7 ng/mL (≈ 4.34 nM).
Same read-out and setting: with `NC(=O)C[C@H]1CC[C@]2(CC1)OO[C@]1(O2)C2CC3CC(C2)CC1C3` the figure was 0.91 ng/mL (≈ 2.83 nM); with `Cc1ccc(S(=O)(=O)O)cc1.NCCCNC(=O)C[C@H]1CC[C@]2(CC1)OO[C@]1(O2)C2CC3CC(C2)CC1C3`, 3.5 ng/mL.

For another test, the system named is Plasmodium berghei. Description: Antiplasmodial activity against Plasmodium berghei infected in NMRI mice (Mus musculus) assessed as reduction of parasitaemia level at 10 mg/kg, perorally administered 1 day after post-infection measured after 3 days post-infection. Format: functional. Set-up: scale not given: the % may be the effect or the level left. The conditions noted are these: route oral. In a few lines:
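Groups of five NMRI mice infected with P. berghei received a single oral dose on day 1 postinfection. Read-out was percent reduction in parasitemia on day 3 postinfection. Individual measurements differed by less than 10%.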
On to `Cc1ccc(S(=O)(=O)O)cc1.NCCNC(=O)C[C@H]1CC[C@]2(CC1)OO[C@]1(O2)C2CC3CC(C2)CC1C3`, for which the Activity is listed as 99.9%.
Turning to `CC(C)(N)CNC(=O)[C@H]1CC[C@@]2(CC1)OO[C@@]1(O2)C2CC3CC(C2)CC1C3.Cc1ccc(S(=O)(=O)O)cc1`, the Activity was 84%.
On to `NC(=O)CNC(=O)C[C@H]1CC[C@]2(CC1)OO[C@]1(O2)C2CC3CC(C2)CC1C3`, for which the Activity is recorded as 99.6%.
Still for that read-out and setting: with `CS(=O)(=O)N1CCN(C(=O)C[C@H]2CC[C@]3(CC2)OO[C@]2(O3)C3CC4CC(C3)CC2C4)CC1` the figure was under 40%; with `NC(=O)C1CCN(C(=O)C[C@H]2CC[C@]3(CC2)OO[C@]2(O3)C3CC4CC(C3)CC2C4)CC1`, 86%.
As to `O=CN1CCN(C(=O)C[C@H]2CC[C@]3(CC2)OO[C@]2(O3)C3CC4CC(C3)CC2C4)CC1`, the Activity was found to be 99.8%.
For `O=C(C[C@H]1CC[C@]2(CC1)OO[C@]1(O2)C2CC3CC(C2)CC1C3)NO`, the Activity was determined as 97%.
Still for that read-out and setting: with `O=C1CN(C(=O)C[C@H]2CC[C@]3(CC2)OO[C@]2(O3)C3CC4CC(C3)CC2C4)CCN1` the figure was 99.2%.
Still for that read-out and setting: in the case of `O=C(C[C@H]1CC[C@]2(CC1)OO[C@]1(O2)C2CC3CC(C2)CC1C3)N1CCS(=O)(=O)CC1` it was under 40%; in that of `CC(C)(N)CNC(=O)[C@H]1CC[C@]2(CC1)OO[C@]1(O2)C2CC3CC(C2)CC1C3.Cc1ccc(S(=O)(=O)O)cc1`, 96%; in that of `O=C(C[C@H]1CC[C@]2(CC1)OO[C@]1(O2)C2CC3CC(C2)CC1C3)N1CCOCC1`, 99.8%.
In the case of `NC(=O)C[C@H]1CC[C@]2(CC1)OO[C@]1(O2)C2CC3CC(C2)CC1C3`, the Activity is 97%.
For `Cc1ccc(S(=O)(=O)O)cc1.NCCCNC(=O)C[C@H]1CC[C@]2(CC1)OO[C@]1(O2)C2CC3CC(C2)CC1C3`, the Activity is reported as 99.9%.

One may read the IC50 as the midpoint of a concentration-inhibition curve.
